Laboratory results published in ChEMBL document CHEMBL2034949, “Small Molecule Inhibitors of Regulator of G Protein Signalling (RGS) Proteins” (ACS Med Chem Lett, 2012).
pIC50: −log10 of the molar value. Activity calls are given as the source filed them. The rule behind the calls is not given here.

Key:
[1] = Selectivity ratio of IC50 for RGS8 to IC50 RGS4
[2] = biological target: Muscarinic acetylcholine receptor M3 (Homo sapiens) (UniProt P20309); experiment: Activity at human muscarinic M3 receptor expressed in HEK293T cells assessed as increase in carbachol-induced intracellular calcium level at 10 uM after 30 to 45 mins by fluorimetry; type: functional, cell-based; conditions: HEK-293T
Sequence of Muscarinic acetylcholine receptor M3 (Homo sapiens) (P20309 whole entry, looked up): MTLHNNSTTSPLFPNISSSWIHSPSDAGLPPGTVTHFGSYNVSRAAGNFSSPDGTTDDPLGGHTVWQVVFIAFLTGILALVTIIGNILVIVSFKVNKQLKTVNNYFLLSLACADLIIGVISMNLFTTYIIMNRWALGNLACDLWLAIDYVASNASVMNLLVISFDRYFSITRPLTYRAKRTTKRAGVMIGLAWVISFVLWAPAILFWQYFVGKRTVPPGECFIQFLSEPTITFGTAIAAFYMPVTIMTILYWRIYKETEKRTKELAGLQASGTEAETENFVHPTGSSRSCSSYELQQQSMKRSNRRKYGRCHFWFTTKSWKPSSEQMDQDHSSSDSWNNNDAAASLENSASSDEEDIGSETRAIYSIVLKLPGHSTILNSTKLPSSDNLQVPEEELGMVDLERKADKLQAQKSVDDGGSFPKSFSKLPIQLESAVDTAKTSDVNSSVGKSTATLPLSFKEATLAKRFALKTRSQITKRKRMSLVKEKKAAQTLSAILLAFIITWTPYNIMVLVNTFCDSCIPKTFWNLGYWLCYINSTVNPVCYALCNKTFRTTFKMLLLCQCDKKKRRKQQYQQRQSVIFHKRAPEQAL
How it was run: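 HEK-293 cells stably expressing human M3 muscarinic receptor, plated overnight, loaded with Fluo4-NW for 30 min at 37 °C. Compound added at 10 uM final in 1% DMSO; baseline fluorescence read after 30-45 min, then carbachol injected (10 nM final). Intracellular Ca++ rise expressed as percent of baseline; triplicate determinations, DMSO control n=16.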

[3] = Aqueous solubility of the compound at 500 uM; type: physicochemical; conditions: buffer
[4] = biological target: Regulator of G-protein signaling 4 (Homo sapiens, UniProt P49798); experiment: Inhibition of RGS4 interaction with Galpha0 protein by flow cytometry protein interaction assay
Sequence of Regulator of G-protein signaling 4 (P49798 whole entry): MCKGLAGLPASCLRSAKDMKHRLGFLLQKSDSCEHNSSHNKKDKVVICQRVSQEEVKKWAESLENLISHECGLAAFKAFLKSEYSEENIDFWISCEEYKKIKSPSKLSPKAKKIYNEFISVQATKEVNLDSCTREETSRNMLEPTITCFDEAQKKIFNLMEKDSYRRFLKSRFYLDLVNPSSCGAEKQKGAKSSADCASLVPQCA
How it was run: (§1)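 Inhibition of Gαo binding to RGS4 or RGS8. IC50 taken as the average of two independent experiments.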

[5] = biological target: T1, Regulator of G-protein signaling 8 (Homo sapiens, UniProt P57771); experiment: Inhibition of RGS8 interaction with Galpha0 protein by flow cytometry protein interaction assay; how it was run: as §1
T1 sequence (P57771 whole entry): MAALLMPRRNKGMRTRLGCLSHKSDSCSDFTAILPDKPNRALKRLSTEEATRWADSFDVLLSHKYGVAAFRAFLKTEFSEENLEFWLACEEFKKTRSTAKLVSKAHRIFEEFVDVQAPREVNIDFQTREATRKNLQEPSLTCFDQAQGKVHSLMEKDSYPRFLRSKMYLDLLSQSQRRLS

SMILES: CCn1sc(=O)n(CCOC)c1=O
- Ratio IC50 [1]: 665
- Activity [2]: inactive

SMILES: O=c1sn(-c2cccc(C(F)(F)F)c2)c(=O)n1Cc1ccccc1
- Ratio IC50 [1]: 286

SMILES: CCCCn1c(=O)sn(CC)c1=O
- solubility [3]: soluble
- Activity [2]: inactive

SMILES: O=c1sn(-c2ccccc2)c(=O)n1Cc1ccc(F)cc1
- Ratio IC50 [1]: 380

SMILES: Cc1cccc(-n2sc(=O)n(Cc3ccc(F)cc3)c2=O)c1
- Ratio IC50 [1]: 59

SMILES: CCCCn1c(=O)sn(-c2ccc(C)cc2)c1=O
- Ratio IC50 [1]: 483

SMILES: O=c1sn(-c2cccc(Cl)c2)c(=O)n1Cc1ccc(F)cc1
- Ratio IC50 [1]: 245

SMILES: CC(C)Cn1c(=O)sn(C(C)(C)C)c1=O
- solubility [3]: soluble
- Ratio IC50 [1]: 6660

SMILES: CCn1sc(=O)n(Cc2ccc(F)cc2)c1=O
- Ratio IC50 [1]: 842

SMILES: Cc1ccc(Cn2c(=O)sn(-c3ccc(C)cc3)c2=O)cc1
- Ratio IC50 [1]: 1340

SMILES: Cc1ccc(Cn2sc(=O)n(Cc3ccccc3)c2=O)cc1
- Ratio IC50 [1]: 2840

SMILES: O=c1sn(-c2cccc(C(F)(F)F)c2)c(=O)n1Cc1ccc(F)cc1
- Ratio IC50 [1]: 204

SMILES: Cc1ccc(-n2sc(=O)n(C)c2=O)cc1
- Ratio IC50 [1]: 445

SMILES: O=c1sn(-c2ccccc2)c(=O)n1Cc1ccccc1
- Ratio IC50 [1]: 239

SMILES: CCn1sc(=O)n(CC(C)C)c1=O
- solubility [3]: soluble
- Ratio IC50 [1]: 2680

SMILES: Cc1ccc(-n2sc(=O)n(Cc3ccc(Cl)c(Cl)c3)c2=O)cc1
- Ratio IC50 [1]: 460

SMILES: Cc1ccc(-n2sc(=O)n(Cc3cccc(Cl)c3)c2=O)cc1
- Ratio IC50 [1]: 1000

SMILES: Cc1ccc(Cn2sc(=O)n(Cc3ccc(F)cc3)c2=O)cc1
- Ratio IC50 [1]: 3090

SMILES: CCn1sc(=O)n(C)c1=O
- solubility [3]: soluble
- Ratio IC50 [1]: 1660

SMILES: CCCCn1sc(=O)n(CCCC)c1=O
- solubility [3]: soluble
- Ratio IC50 [1]: 4110

SMILES: O=c1sn(-c2cccc(Cl)c2)c(=O)n1Cc1ccccc1
- Ratio IC50 [1]: 335

SMILES: Cc1ccc(-n2sc(=O)n(Cc3ccc(F)cc3)c2=O)cc1
- pIC50 [4]: 7.52
- Ratio IC50 [1]: 366
- pIC50 [5]: 4.96
- Activity [2]: Active

SMILES: CCCCn1sc(=O)n(Cc2ccc(F)cc2)c1=O
- Ratio IC50 [1]: 2020

SMILES: O=c1sn(-c2ccc(Cl)c(Cl)c2)c(=O)n1Cc1ccc(F)cc1
- Ratio IC50 [1]: 481

SMILES: Cc1ccc(CN2C(=O)CN(c3ccc(C)cc3)C2=O)cc1
- pIC50 [4]: < 4.00
- pIC50 [5]: < 4.00

SMILES: Cc1cccc(-n2sc(=O)n(Cc3ccccc3)c2=O)c1
- Ratio IC50 [1]: 558

SMILES: Cc1ccc(-n2sc(=O)n(Cc3ccc(Cl)cc3)c2=O)cc1
- Ratio IC50 [1]: 2170

SMILES: Cc1ccc(-n2sc(=O)n(CC(C)C)c2=O)cc1
- Ratio IC50 [1]: 550

SMILES: O=c1sn(-c2ccc(Cl)c(Cl)c2)c(=O)n1Cc1ccccc1
- Ratio IC50 [1]: 149

SMILES: CCCCn1sc(=O)n(C)c1=O
- solubility [3]: soluble
- Ratio IC50 [1]: 1210

SMILES: CCCCn1sc(=O)n(CC(C)C)c1=O
- solubility [3]: soluble
- Ratio IC50 [1]: 2540

SMILES: COc1ccc(Cn2c(=O)sn(-c3ccc(C)cc3)c2=O)cc1
- pIC50 [4]: 6.75
- Ratio IC50 [1]: 1780

SMILES: COc1ccc(-n2sc(=O)n(Cc3ccccc3)c2=O)cc1
- Ratio IC50 [1]: 515

SMILES: Cc1ccc(-n2sc(=O)n(Cc3ccccc3)c2=O)cc1
- Ratio IC50 [1]: 519

SMILES: Cn1c(=O)sn(C(C)(C)C)c1=O
- solubility [3]: soluble
- Ratio IC50 [1]: 2020

SMILES: O=c1sn(-c2ccc(Cl)cc2)c(=O)n1Cc1ccc(F)cc1
- Ratio IC50 [1]: 564

SMILES: O=c1sn(-c2ccc(Cl)cc2)c(=O)n1Cc1ccccc1
- Ratio IC50 [1]: 183

SMILES: CCCCn1c(=O)sn(C(C)(C)C)c1=O
- solubility [3]: soluble
- Ratio IC50 [1]: 2220

SMILES: COc1ccc(-n2sc(=O)n(Cc3ccc(F)cc3)c2=O)cc1
- Ratio IC50 [1]: 1050

SMILES: Cc1ccc(-n2sc(=O)n(Cc3cccc(C)c3)c2=O)cc1
- Ratio IC50 [1]: 679
